According to ChEMBL document CHEMBL3758168, “Hybrid triazoles: Design and synthesis as potential dual inhibitor of growth and efflux inhibition in tuberculosis” (Eur J Med Chem, 2016):
In brackets after ≈: the same amount, converted by molar mass.

Columns and labels:
[1] = tested on: Mycolicibacterium smegmatis; assay: Anti-tubercular activity against Mycobacterium smegmatis MC2 155 ATCC 700084 after 3 days by microdilution method; assay type: functional; conditions: MC2 155 ATCC 700084, 72 h
Method in brief: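 M. smegmatis mc2155 grown in MB7H9 + 10% OADC at 37 °C with shaking to OD600 0.8. Inoculum set to 0.5 McFarland, diluted 1:100, and mixed 1:1 with two-fold serial dilutions in MB7H9. Plates incubated 3 days at 37 °C with growth and sterility controls. MIC taken as the lowest concentration with no visible growth.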

[2] = Ratio of compound IC50 to thioridazine IC50 for human MDM; assay type: ADME; conditions: read-out: Ratio IC50
[3] = tested on: Mycobacterium tuberculosis; assay: Antibacterial activity against Mycobacterium tuberculosis H37Rv ATCC 27294T assessed as isoniazid MIC at 64 ug/ml after 7 days by microdilution checkerboard assay; assay type: functional; conditions: 168 h
Method in brief: (§1)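 Two-dimensional checkerboard in H37Rv at 10^5 CFU/ml in MB7H9/OADC. Partner drug (amikacin, EtBr, isoniazid, ofloxacin or rifampin) two-fold serially diluted across columns 3-11. Test compound two-fold serially diluted down rows 2-6. Plates incubated 7 days at 37 °C, then MTT added overnight. […] Run in triplicate.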

[4] = tested on: Mycobacterium tuberculosis; assay: Antibacterial activity against Mycobacterium tuberculosis H37Rv ATCC 27294T assessed as isoniazid MIC at 32 ug/ml after 7 days by microdilution checkerboard assay; assay type: functional; conditions: 168 h; method in brief: as §1
[5] = tested on: Mycobacterium tuberculosis; assay: Antibacterial activity against Mycobacterium tuberculosis H37Rv ATCC 27294T assessed as ethidium bromide MIC at 128 ug/ml after 7 days by microdilution checkerboard assay; assay type: functional; conditions: 168 h; method in brief: as §1
[6] = tested on: Mycobacterium tuberculosis; assay: Antibacterial activity against Mycobacterium tuberculosis H37Rv ATCC 27294T assessed as ethidium bromide MIC at 32 ug/ml after 7 days by microdilution checkerboard assay; assay type: functional; conditions: 168 h; method in brief: as §1
[7] = tested on: Mycobacterium tuberculosis; assay: Antibacterial activity against Mycobacterium tuberculosis H37Rv ATCC 27294T assessed as ethidium bromide MIC at 64 ug/ml after 7 days by microdilution checkerboard assay; assay type: functional; conditions: 168 h; method in brief: as §1
[8] = tested on: Mycobacterium tuberculosis; assay: Antibacterial activity against Mycobacterium tuberculosis H37Rv ATCC 27294T assessed as ethidium bromide MIC at 2 ug/ml after 7 days by microdilution checkerboard assay; assay type: functional; conditions: 168 h; method in brief: as §1
[9] = tested on: Mycobacterium tuberculosis; assay: Antibacterial activity against Mycobacterium tuberculosis H37Rv ATCC 27294T assessed as ethidium bromide MIC at 4 ug/ml after 7 days by microdilution checkerboard assay; assay type: functional; conditions: 168 h; method in brief: as §1
[10] = tested on: Mycobacterium tuberculosis; assay: Antibacterial activity against Mycobacterium tuberculosis H37Rv ATCC 27294T assessed as ethidium bromide MIC at 16 ug/ml after 7 days by microdilution checkerboard assay; assay type: functional; conditions: 168 h; method in brief: as §1
[11] = tested on: Mycobacterium tuberculosis; assay: Antibacterial activity against Mycobacterium tuberculosis H37Rv ATCC 27294T assessed as ofloxacin MIC at 32 ug/ml after 7 days by microdilution checkerboard assay; assay type: functional; conditions: 168 h; method in brief: as §1
[12] = tested on: Mycobacterium tuberculosis; assay: Antibacterial activity against Mycobacterium tuberculosis H37Rv ATCC 27294T assessed as ofloxacin MIC at 2 ug/ml after 7 days by microdilution checkerboard assay; assay type: functional; conditions: 168 h; method in brief: as §1
[13] = tested on: Mycobacterium tuberculosis; assay: Antibacterial activity against Mycobacterium tuberculosis H37Rv ATCC 27294T assessed as amikacin MIC at 128 ug/ml after 7 days by microdilution checkerboard assay; assay type: functional; conditions: 168 h; method in brief: as §1
[14] = tested on: Mycobacterium tuberculosis; assay: Antibacterial activity against Mycobacterium tuberculosis H37Rv ATCC 27294T assessed as amikacin MIC at 2 ug/ml after 7 days by microdilution checkerboard assay; assay type: functional; conditions: 168 h; method in brief: as §1
[15] = tested on: Mycobacterium tuberculosis; assay: Antibacterial activity against Mycobacterium tuberculosis H37Rv ATCC 27294T assessed as amikacin MIC at 4 ug/ml after 7 days by microdilution checkerboard assay; assay type: functional; conditions: 168 h; method in brief: as §1
[16] = tested on: Mycobacterium tuberculosis; assay: Anti-tubercular activity against Mycobacterium tuberculosis H37Rv ATCC 27294T after 7 days by mircodilution method; assay type: functional; conditions: 168 h
Method in brief: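 H37Rv grown static in MB7H9 + 10% OADC at 37 °C to OD600 0.8, then diluted to about 10^5 cells/ml. Mixed 1:1 with two-fold serial dilutions in MB7H9/OADC and incubated 7 days at 37 °C. MTT added to final 2.5% and plates incubated overnight. MIC is the lowest concentration with no colour change. Run in triplicate.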

[17] = tested on: Mycobacterium tuberculosis; assay: Antibacterial activity against Mycobacterium tuberculosis H37Rv ATCC 27294T assessed as isoniazid MIC at 16 ug/ml after 7 days by microdilution checkerboard assay; assay type: functional; conditions: 168 h; method in brief: as §1
[18] = tested on: Mycobacterium tuberculosis; assay: Antibacterial activity against Mycobacterium tuberculosis H37Rv ATCC 27294T assessed as isoniazid MIC at 8 ug/ml after 7 days by microdilution checkerboard assay; assay type: functional; conditions: 168 h; method in brief: as §1
[19] = tested on: Mycobacterium tuberculosis; assay: Antibacterial activity against Mycobacterium tuberculosis H37Rv ATCC 27294T assessed as isoniazid MIC at 4 ug/ml after 7 days by microdilution checkerboard; assay type: functional; conditions: 168 h; method in brief: as §1
[20] = tested on: Mycobacterium tuberculosis; assay: Antibacterial activity against Mycobacterium tuberculosis H37Rv ATCC 27294T assessed as isoniazid MIC at 2 ug/ml after 7 days by microdilution checkerboard assay; assay type: functional; conditions: 168 h; method in brief: as §1
[21] = tested on: Mycobacterium tuberculosis; assay: Antibacterial activity against Mycobacterium tuberculosis H37Rv ATCC 27294T assessed as amikacin MIC at 8 ug/ml after 7 days by microdilution checkerboard assay; assay type: functional; conditions: 168 h; method in brief: as §1
[22] = tested on: Mycobacterium tuberculosis; assay: Antibacterial activity against Mycobacterium tuberculosis H37Rv ATCC 27294T assessed as amikacin MIC at 16 ug/ml after 7 days by microdilution checkerboard assay; assay type: functional; conditions: 168 h; method in brief: as §1
[23] = tested on: Mycobacterium tuberculosis; assay: Antibacterial activity against Mycobacterium tuberculosis H37Rv ATCC 27294T assessed as rifampin MIC at 32 ug/ml after 7 days by microdilution checkerboard assay; assay type: functional; conditions: 168 h
Method in brief: (§2)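 M. tuberculosis H37Rv grown in MB7H9 + 10% OADC at 37 °C to OD600 0.8; plates inoculated at 10^5 CFU/ml. Rifampicin two-fold serially diluted across columns, test compound two-fold diluted down rows (two-dimensional checkerboard). Sealed, 37 °C for seven days, then MTT added and incubated overnight. MIC read as no colour change. Triplicate.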

[24] = tested on: Mycobacterium tuberculosis; assay: Antibacterial activity against Mycobacterium tuberculosis H37Rv ATCC 27294T assessed as rifampin MIC at 64 ug/ml after 7 days by microdilution checkerboard assay; assay type: functional; conditions: 168 h; method in brief: as §2
[25] = tested on: Mycobacterium tuberculosis; assay: Antibacterial activity against Mycobacterium tuberculosis H37Rv ATCC 27294T assessed as rifampin MIC at 4 ug/ml after 7 days by microdilution checkerboard assay; assay type: functional; conditions: 168 h; method in brief: as §2
[26] = tested on: Mycobacterium tuberculosis; assay: Antibacterial activity against Mycobacterium tuberculosis H37Rv ATCC 27294T assessed as rifampin MIC at 8 ug/ml after 7 days by microdilution checkerboard assay; assay type: functional; conditions: 168 h; method in brief: as §2
[27] = tested on: Mycobacterium tuberculosis; assay: Antibacterial activity against Mycobacterium tuberculosis H37Rv ATCC 27294T assessed as rifampin MIC at 16 ug/ml after 7 days by microdilution checkerboard assay; assay type: functional; conditions: 168 h; method in brief: as §2
[28] = tested on: Mycobacterium tuberculosis; assay: Modulation factor, ratio of refampin MIC to compound MIC for Mycobacterium tuberculosis H37Rv ATCC 27294T at 64 ug/ml in presence of refampin; assay type: functional
[29] = tested on: Mycobacterium tuberculosis; assay: Modulation factor, ratio of refampin MIC to compound MIC for Mycobacterium tuberculosis H37Rv ATCC 27294T at 128 ug/ml in presence of refampin; assay type: functional
[30] = tested on: Mycobacterium tuberculosis; assay: Modulation factor, ratio of amikacin MIC to compound MIC for Mycobacterium tuberculosis H37Rv ATCC 27294T at 128 ug/ml in presence of amikacin; assay type: functional

**Q.** What does the source list for `CCCSc1nnc(COc2ccccc2C2=NOC(c3ccc(Cl)cc3Cl)C2)n1NC(=O)CCl` (stereo not given)?
**A.** MIC [1]: 4 µg/mL (≈ 7.21 µM); selectivity ratio [2]: 3; MIC [3]: 0.1 µg/mL; MIC [4]: 0.1 µg/mL; MIC [5]: 0.39 µg/mL; MIC [6]: 12.5 µg/mL; MIC [7]: 6.25 µg/mL; MIC [8]: 12.5 µg/mL; MIC [9]: 12.5 µg/mL; MIC [10]: 12.5 µg/mL; MIC [11]: 1 µg/mL; MIC [12]: 2 µg/mL; MIC [13]: 0.125 µg/mL; MIC [14]: 1 µg/mL; MIC [15]: 1 µg/mL; MIC [16]: 64 µg/mL (≈ 115 µM); MIC [17]: 0.1 µg/mL; MIC [18]: 0.1 µg/mL; MIC [19]: 0.1 µg/mL; MIC [20]: 0.1 µg/mL; MIC [21]: 1 µg/mL; MIC [22]: 1 µg/mL; MIC [23]: 0.5 µg/mL; MIC [24]: 0.25 µg/mL; MIC [25]: 0.5 µg/mL; MIC [26]: 0.5 µg/mL; MIC [27]: 0.5 µg/mL; Ratio [28]: 4; Ratio [29]: 64; Ratio [30]: 16
